How the values were obtained:
[1] = system: Rattus norvegicus; test: Aspartate aminotransferase activity in Sprague-Dawley rat serum at 100 mg/kg, po; format: functional
Outline: (§1)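 Male Sprague–Dawley rats (180-200 g), 5 per group, dosed orally once daily for 5 successive days. Twenty-four hours after the last dose, each rat received a single oral dose of 50% CCl4 in corn oil (2.5 ml/kg). Comparison groups were corn oil alone and CCl4 alone. Two days later, blood was taken from the orbital plexus, and serum was separated by centrifugation at 3000 rpm for 15 min for the assays.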

[2] = system: Rattus norvegicus; test: Total bilirubin level in Sprague-Dawley rat serum at 100 mg/kg, po; format: functional; outline: as §1
[3] = system: Rattus norvegicus; test: Triglyceride level in Sprague-Dawley rat serum at 100 mg/kg, po; format: functional; outline: as §1
[4] = system: Rattus norvegicus; test: Albumin level in Sprague-Dawley rat serum at 100 mg/kg, po; format: functional; outline: as §1
[5] = system: Rattus norvegicus; test: Glucose level in Sprague-Dawley rat serum at 100 mg/kg, po; format: functional; outline: as §1
[6] = system: Rattus norvegicus; test: Gamma-glutamyl transferase activity in Sprague-Dawley rat serum at 100 mg/kg, po; format: functional; outline: as §1
[7] = system: Rattus norvegicus; test: Total protein level in Sprague-Dawley rat serum at 100 mg/kg, po; format: functional; outline: as §1
[8] = system: Rattus norvegicus; test: Cholesterol level in Sprague-Dawley rat serum at 100 mg/kg, po; format: functional; outline: as §1
[9] = system: Rattus norvegicus; test: Alanine aminotransferase activity in Sprague-Dawley rat serum at 100 mg/kg, po; format: functional; outline: as §1
[10] = system: Rattus norvegicus; test: Glucose level in Sprague-Dawley rat serum at 25 mg/kg, po; format: functional, organism-based; set-up: dose 25 mg/kg; outline: as §1
[11] = system: Rattus norvegicus; test: Gamma-glutamyl transferase activity in Sprague-Dawley rat serum at 25 mg/kg, po; format: functional, organism-based; set-up: dose 25 mg/kg; outline: as §1
[12] = system: Rattus norvegicus; test: Alanine aminotransferase activity in Sprague-Dawley rat serum at 25 mg/kg, po; format: functional, organism-based; set-up: dose 25 mg/kg; outline: as §1
[13] = system: Rattus norvegicus; test: Triglyceride level in Sprague-Dawley rat serum at 25 mg/kg, po; format: functional, organism-based; set-up: dose 25 mg/kg; outline: as §1
[14] = system: Rattus norvegicus; test: Total protein level in Sprague-Dawley rat serum at 25 mg/kg, po; format: functional, organism-based; set-up: dose 25 mg/kg; outline: as §1
[15] = system: Rattus norvegicus; test: Aspartate aminotransferase activity in Sprague-Dawley rat serum at 25 mg/kg, po; format: functional, organism-based; set-up: dose 25 mg/kg; outline: as §1
[16] = system: Rattus norvegicus; test: Total bilirubin level in Sprague-Dawley rat serum at 25 mg/kg, po; format: functional, organism-based; set-up: dose 25 mg/kg; outline: as §1
[17] = system: Rattus norvegicus; test: Cholesterol level in Sprague-Dawley rat serum at 25 mg/kg, po; format: functional, organism-based; set-up: dose 25 mg/kg; outline: as §1
[18] = system: Rattus norvegicus; test: Albumin level in Sprague-Dawley rat serum at 25 mg/kg, po; format: functional, organism-based; set-up: dose 25 mg/kg; outline: as §1

Row | Compound | Activity [1] [U/L] | Activity [2] [mg/dL] | Activity [3] [mg/dL] | Activity [4] [g/dL] | Activity [5] [mg/dL] | Activity [6] [U/L] | Activity [7] [g/dL] | Activity [8] [mg/dL] | Activity [9] [U/L] | Activity [10] [mg/dL] | Activity [11] [U/L] | Activity [12] [U/L] | Activity [13] [mg/dL] | Activity [14] [g/dL] | Activity [15] [U/L] | Activity [16] [mg/dL] | Activity [17] [mg/dL] | Activity [18] [g/dL]
1 | COc1cc(-c2cc(=O)c3c(O)cc(O)cc3o2)ccc1O [CHRYSOERIOL] | 62.65 | 0.33 | 176.21 | 3.05 | 165.36 | 12.05 | 5.61 | 88.37 | 69.42 |  |  |  |  |  |  |  |  | 
2 | COc1cc(-c2cc(=O)c3c(O)cc(OC4O[C@H](CO)[C@@H](O)[C@@H]4OC4OC[C@@H](O)[C@H](O)[C@H]4O)cc3o2)ccc1O (some centres not stated) | 61.64 | 0.33 | 177.22 | 3.07 | 163.36 | 12.03 | 5.67 | 88.34 | 68.43 |  |  |  |  |  |  |  |  | 
3 | SILYMARIN |  |  |  |  |  |  |  |  |  | 141 | 10.5 | 65.2 | 171 | 6.1 | 56.6 | 0.38 | 80.9 | 3.1
